From ChEMBL document CHEMBL1128502, “Aziridine analogs of [[trans-(epoxysuccinyl)-L-leucyl]amino]-4-guanidinobutane (E-64) as inhibitors of cysteine proteases” (J Med Chem, 1995) come the findings set out here.

Test [1] deals with T1, Papain (Carica papaya) (UniProt P00784).
T1 sequence (whole entry): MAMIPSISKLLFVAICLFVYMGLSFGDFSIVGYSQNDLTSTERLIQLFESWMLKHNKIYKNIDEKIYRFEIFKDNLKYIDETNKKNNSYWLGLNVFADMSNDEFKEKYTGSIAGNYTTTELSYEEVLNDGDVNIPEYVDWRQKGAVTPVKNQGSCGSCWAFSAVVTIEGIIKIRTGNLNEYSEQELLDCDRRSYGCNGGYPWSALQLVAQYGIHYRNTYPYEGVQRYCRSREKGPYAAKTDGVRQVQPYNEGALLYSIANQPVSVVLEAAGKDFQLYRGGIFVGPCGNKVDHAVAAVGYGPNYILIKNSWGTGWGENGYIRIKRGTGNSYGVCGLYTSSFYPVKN
Kind of test: Second order rate constant for the inactivation of papain at pH 6.5 was reported. In short, it runs like this:
(§1)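 Inactivation of cysteine protease was followed at 25 °C in 50 mM buffer with 0.2 M NaCl, 5 mM EDTA, 1 mM DTT and 10% acetonitrile. Buffers were citrate for pH 3.0–5.7, phosphate for pH 5.7–7.9 and borate for pH 7.9–9.0. The second-order constant kinac/Ki was obtained by the Tian and Tsou method.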

Test [2] addresses Procathepsin L (Homo sapiens) (UniProt P07711). Kind of test: Second order rate constant for the inactivation of cathepsin L at pH 6.5 was reported. A digest of the protocol: as §1
For test [3], the target named is T1, Papain (Carica papaya). Kind of test: Second order rate constant for the inactivation of papain at pH 6.5 was reported; No time dependent inhibition observed. A digest of the protocol: as §1
In test [4] the target is Cathepsin B (Rattus norvegicus) (UniProt P00787). Kind of test: Second order rate constant for the inactivation of cathepsin B at pH 6.0 was reported.
The target is the same in test [5]. Nature of the test: Second order rate constant for the inactivation of cathepsin B at pH 6.0 was reported; No time dependent inhibition observed. A digest of the protocol:
as §1

Test [6] concerns the target Procathepsin L (Homo sapiens) (UniProt P07711). Kind of test: Second order rate constant for the inactivation of cathepsin L at pH 5.5 was reported. A digest of the protocol: as §1

Chain of Procathepsin L (Homo sapiens) (P07711 114-333 limits assumed): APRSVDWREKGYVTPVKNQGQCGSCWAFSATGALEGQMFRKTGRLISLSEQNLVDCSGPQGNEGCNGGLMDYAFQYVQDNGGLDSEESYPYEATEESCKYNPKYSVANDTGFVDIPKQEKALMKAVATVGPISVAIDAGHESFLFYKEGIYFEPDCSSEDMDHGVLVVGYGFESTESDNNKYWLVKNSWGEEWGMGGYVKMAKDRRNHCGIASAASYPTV
Chain of Cathepsin B (Rattus norvegicus) (P00787 80-333 limits assumed): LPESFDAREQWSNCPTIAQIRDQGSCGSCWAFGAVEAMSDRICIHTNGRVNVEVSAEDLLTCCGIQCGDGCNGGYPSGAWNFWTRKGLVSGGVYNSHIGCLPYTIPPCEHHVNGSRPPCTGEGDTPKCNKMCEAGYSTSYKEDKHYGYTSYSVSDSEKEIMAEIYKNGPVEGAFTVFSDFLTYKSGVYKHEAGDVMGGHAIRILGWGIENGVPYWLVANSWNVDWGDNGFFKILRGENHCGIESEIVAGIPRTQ

Consider `CC(C)CNC(=O)[C@H]1N[C@H]1C(=O)O`, for which, in test [1], the K inact/Ki was determined as 9.4 M⁻¹ s⁻¹.

In the case of `CC(C)CNC(=O)[C@@H]1N[C@H]1C(=O)N[C@@H](CC(C)C)C(=O)N1CCC[C@H]1C(=O)O`, the K inact/Ki in test [2] is 50 M⁻¹ s⁻¹; in test [3] it was “No inhibition”; in test [4], 13 M⁻¹ s⁻¹.

In the case of `CC(C)CNC(=O)[C@@H]1N[C@@H]1C(=O)N[C@@H](CC(C)C)C(=O)N1CCC[C@H]1C(=O)O`, the entries for the “K inact/Ki” value in test [5], in test [6] and in test [1] were “No inhibition”, 6.7 M⁻¹ s⁻¹ and 1.8 M⁻¹ s⁻¹, respectively.
